Measured values published in article PMC6868502 (Journal of natural products, 2018).
Where two headings read alike, the source gives them in different places.

Assays:
Caco-2 cell line = assay: Caco-2 permeability; format: in vitro ADME
[1] = tested on: NPC1 protein in GM18453 fibroblasts; assay: NPC1 protein expression, Western blot after endoglycosidase H treatment; format: cell-based, human; details: 48 hours; for levels of the 250 kDa NPC1 isoform: SAHA 5 μM or GEX1A 50 nM
histone acetylation = details: cited from earlier work
[2] = Liver microsome stability; format: in vitro ADME
[3] = tested on: low-density lipoprotein (LDL) receptor; details: ref 5; cited from earlier work
[4] = tested on: GM18453 skin fibroblast cell line (I1061T mutation on both alleles of NPC1); assay: Filipin staining of unesterified cholesterol in NPC1 mutant fibroblasts; format: cell-based, human; details: GM18453 cells; for concentration at which the lowest filipin area/cell is achieved: dose range 1 nM to 5 μM; for concentration giving significant rescue of cholesterol accumulation (as low as): filipin fluorescence images
Plasma protein binding = format: in vitro ADME
[5] = tested on: NPC1 protein in GM18453 fibroblasts; assay: NPC1 protein expression, Western blot after peptide:N-glycosidase F treatment; format: cell-based, human; details: 48 hours
How it was run: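 NPC1-mutant GM18453 fibroblasts exposed for 48 h at 37°C, 5% CO2 to test compound (50 nM), SAHA (5 μM) or 0.1% v/v DMSO, then lysed in RIPA with protease inhibitors. Lysate (25 μg) digested with PNGase F (1000 U) in SDS, DTT and Tris-HCl pH 8, overnight (~18 h) at 37°C. Immunoblot with rabbit anti-NPC1, ECL on film. Densitometry normalised to actin, relative to DMSO; four independent experiments; SD; t-test.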

Aqueous solubility = format: physicochemical
Pharmacokinetics in mice = format: in vivo; details: mice dosed at 2 mg/kg
[6] = tested on: GM18453 skin fibroblast cell line (I1061T mutation on both alleles of NPC1); details: several NPC1 mutant cell lines, including GM18453; cited from earlier work
[7] = tested on: GM18407 fibroblast cell line (NPC1 R404Q, M1142T); details: GM18407 cells; cited from earlier work
[8] = tested on: GM18407 fibroblast cell line (NPC1 R404Q, M1142T); assay: Filipin staining of cholesterol accumulation in GM18407 fibroblasts; format: cell-based, human; details: GM18407 cells, even at high concentrations

CO[C@H]([C@@H](C)[C@H]1O[C@]1(C)C[C@H](C)/C=C/C=C(\C)[C@H]1O[C@@H](CC(=O)O)CC[C@@H]1C)[C@@H](C)O [Compound 1, GEX1A]
permeability (Caco-2 cell line; Caco-2): reasonably permeable
efflux (Caco-2 cell line; Caco-2 cell line): no evidence of efflux
expression of the 180 kDa NPC1 species ([1]; GEX1A 50 nM, vs DMSO): increases the expression of the 180 kDa species
levels of the 250 kDa NPC1 isoform ([1]; vs DMSO): did not cause a significant increase
effect on histone acetylation (histone acetylation; ref 5): does not affect histone acetylation
effect on histone acetylation (histone acetylation; ref 32): no effect on histone acetylation
stability in liver microsomes [2]: quite stable
expression of the LDL receptor [3]: increased expression
effects on cell and nuclei shape (cellular toxicity) ([4]; 5 μM): detrimental effects on cell and nuclei shape
concentration at which the lowest filipin area/cell is achieved ([4]; 48 hours): 50 nM
concentration giving significant rescue of cholesterol accumulation (as low as) ([4]; 48 hours): 50 nM
plasma protein binding profile (Plasma protein binding): excellent plasma protein binding profile
expression of the highly glycosylated 180 kDa NPC1 isoform ([5]; GEX1A 50 nM, PNGase F experiment): clear increase
level of NPC1 protein expression including both the 250 and 120 kDa isoforms ([5]; GEX1A 50 nM, PNGase F, vs DMSO): significant increase
aqueous solubility (Aqueous solubility): exceptional aqueous solubility
half-life (Pharmacokinetics in mice): long half-life

COC(=O)C[C@H]1CC[C@H](C)[C@@H](/C(C)=C/C=C/[C@@H](C)C[C@@]2(C)O[C@@H]2[C@H](C)[C@@H](OC)[C@@H](C)O)O1 [Compound 2, Methyl 2-((2R,5S,6S)-6-((S,2E,4E)-7-((2R,3R)-3-((2R,3R,4R)-4-hydroxy-3-methoxypentan-2-yl)-2-methyloxiran-2-yl)-6-methylhepta-2,4-dien-2-yl)-5-methyltetrahydro-2H-pyran-2-yl) acetate]
concentration at which the lowest filipin area/cell is achieved ([4]; 48 hours): 50 nM
concentration giving significant rescue of cholesterol accumulation (as low as) ([4]; 48 hours): 50 nM

COC(=O)C[C@H]1CC[C@H](C)[C@@H](/C(C)=C/C=C/[C@@H](C)C[C@@]2(C)O[C@@H]2[C@H](C)[C@@H](OC)[C@@H](C)OC(C)=O)O1 [Compound 3, Methyl 2-((2R,5S,6S)-6-((S,2E,4E)-7-((2R,3R)-3-((2R,3R,4R)-4-acetoxy-3-methoxypentan-2-yl)-2-methyloxiran-2-yl)-6-methylhepta-2,4-dien-2-yl)-5-methyltetrahydro-2H-pyran-2-yl) acetate]
concentration at which the lowest filipin area/cell is achieved ([4]; 48 hours): 50 nM
concentration giving significant rescue of cholesterol accumulation (as low as) ([4]; 48 hours): 50 nM

COC(=O)C[C@H]1CC[C@H](C)[C@@H](/C(C)=C/C=C/[C@@H](C)C[C@@]2(C)O[C@@H]2[C@H](C)[C@@H](OC)C(C)=O)O1 [Compound 4, Methyl 2-((2R,5S,6S)-6-((S,2E,4E)-7-((2R,3R)-3-((2S,3R)-3-methoxy-4-oxopentan-2-yl)-2-methyloxiran-2-yl)-6-methylhepta-2,4-dien-2-yl)-5-methyltetrahydro-2H-pyran-2-yl)acetate]
cholesterol clearance compared to vehicle treatment ([4]; 50 nM, 48 hours, filipin): Some cholesterol clearance

O=C(CCCCCCC(=O)Nc1ccccc1)NO [SAHA, suberoylanilide hydroxamic acid, reference compound]
levels of the 250 kDa NPC1 isoform ([1]; vs DMSO): increases the expression of the larger (250 kDa) isoform
increase in the levels of total NPC1 protein ([1]; SAHA 5 μM, Endo H, densitometry vs DMSO): approximately twofold
reversal of cholesterol accumulation in NPC1 mutant cell lines [6]: effective in reversing cholesterol accumulation
effect on lysosomal cholesterol accumulation [7]: no effect on lysosomal cholesterol accumulation
rescue of the disease phenotype (cholesterol accumulation) [8]: neither SAHA nor compounds 1 – 4 were able to effectively rescue the disease phenotype
levels of the 250 kDa NPC1 isoform ([5]; SAHA 5 μM, PNGase F experiment, vs DMSO): moderate increase
